Measured values from ChEMBL document CHEMBL3734686, “Synthesis, Photophysical Properties, and Biological Evaluation of trans-Bisthioglycosylated Tetrakis(fluorophenyl)chlorin for Photodynamic Therapy” (J Med Chem, 2015).
The source made the active and inactive calls.

Experiments:
[1] = test system: Lung; experiment: Drug uptake in BALB/c mouse lung implanted with mouse 4T1 cells assessed per gram of tissue at 0.18 mg/kg, ip after 24 hrs by HPLC-based fluorescence analysis; assay type: ADME, organism-based; conditions: in vivo
In short: (§1)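 Female BALB/c mice bearing 4T1 thigh tumours received an i.p. dose in ethanol/PEG400/H2O (2/3/5) with 0.1% DMSO, or in saline, and were kept dark until killed. Tissues were weighed (100 mg), homogenised in CH3OH/DMSO/H2O (32/8/1) and centrifuged twice at 2300×g at 4°C. Supernatants were analysed by HPLC with fluorescence detection (λex 404/λem 654 nm or λex 400/λem 666 nm). n = 3 per time point.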

[2] = Induction of reactive oxygen generation assessed as quantum yield of singlet oxygen generation in O2 saturated D2O containing 0.1% DMSO by spectrometry; assay type: physicochemical
In short: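 Photosensitizer in D2O with 0.1% DMSO, absorbance set to 0.4 at its excitation wavelength, oxygen-purged 1 min; singlet-oxygen luminescence recorded with NIR photomultiplier cooled to 193 K; TPPS as reference.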

[3] = test system: 4T1; experiment: Antitumor activity against mouse 4T1 cells implanted in BALB/c mouse at 0.18 mg/kg, ip assessed as tumor growth inhibition administered for 48 hrs followed by irradiation at 40 mW/cm2 for 20.1 mins measured after 5 days by Vernier calipers; assay type: functional, organism-based
In short: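 Female BALB/c mice carried 4T1 thigh tumours (1 × 10^6 cells) of 50–60 mm3. They were dosed i.p. at 250–31.25 nmol·kg−1 in ethanol/PEG400/H2O (2/3/5) containing 0.1% DMSO and kept dark. At 48 h the tumour was irradiated with a 100-W halogen lamp at 40 mW·cm−2 for 20.1 min. Tumour size was measured daily by caliper as length × width²/2 and normalised to day 0.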

[4] = Induction of reactive oxygen generation assessed as quantum yield of hydroxyl radical generation in O2 saturated PBS containing 1% DMSO under photoirradiation by spectrometry relative to control hematoporphyrin; assay type: physicochemical; conditions: buffer
In short: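 Photosensitizer (1.00 µM) with HPF (2.00 µM) in PBS containing 1% DMSO, oxygenated 1 min, irradiated with 100-W halogen lamp through λ>500 nm cutoff filter at 37°C; hematoporphyrin as reference.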

[5] = test system: Urinary bladder; experiment: Drug uptake in BALB/c mouse bladder implanted with mouse 4T1 cells assessed per gram of tissue at 0.18 mg/kg, ip after 6 hrs by HPLC-based fluorescence analysis; assay type: ADME, organism-based; conditions: in vivo; in short: as §1
[6] = test system: Stomach; experiment: Drug uptake in BALB/c mouse stomach implanted with mouse 4T1 cells assessed per gram of tissue at 0.18 mg/kg, ip after 48 hrs by HPLC-based fluorescence analysis; assay type: ADME, organism-based; conditions: in vivo
In short: (§2)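 Female BALB/c mice with 4T1 cells (1 × 10^6 in HBSS) implanted in left rear thigh; single i.p. dose, 7 in ethanol/PEG400/H2O (2/3/5) with 0.1% DMSO, mono-L-aspartyl chlorin e6 in saline; kept dark until sacrifice. Tissues washed, frozen, homogenized in CH3OH/DMSO/H2O (32/8/1), centrifuged 2300×g; supernatant analysed by HPLC with fluorescence detection; three animals per time point.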

[7] = test system: Stomach; experiment: Drug uptake in BALB/c mouse stomach implanted with mouse 4T1 cells assessed per gram of tissue at 0.18 mg/kg, ip after 72 hrs by HPLC-based fluorescence analysis; assay type: ADME, organism-based; conditions: in vivo; in short: as §2
[8] = test system: Kidney; experiment: Drug uptake in BALB/c mouse kidney implanted with mouse 4T1 cells assessed per gram of tissue at 0.18 mg/kg, ip after 72 hrs by HPLC-based fluorescence analysis; assay type: ADME, organism-based; conditions: in vivo; in short: as §1
[9] = test system: Muscle tissue; experiment: Drug uptake in BALB/c mouse muscle implanted with mouse 4T1 cells assessed per gram of tissue at 0.18 mg/kg, ip after 24 hrs by HPLC-based fluorescence analysis; assay type: ADME, organism-based; conditions: in vivo; in short: as §1
[10] = test system: Urinary bladder; experiment: Drug uptake in BALB/c mouse bladder implanted with mouse 4T1 cells assessed per gram of tissue at 0.18 mg/kg, ip after 48 hrs by HPLC-based fluorescence analysis; assay type: ADME, organism-based; conditions: in vivo; in short: as §1
[11] = Drug uptake in BALB/c mouse small intestine implanted with mouse 4T1 cells assessed per gram of tissue at 0.18 mg/kg, ip after 72 hrs by HPLC-based fluorescence analysis; assay type: ADME, organism-based; conditions: in vivo; in short: as §2
[12] = test system: 4T1; experiment: Antiangiogenic activity against mouse 4T1 cells implanted in BALB/c mouse at 0.045 mg/kg, ip administered for 48 hrs followed by irradiation at 48 J/cm2 measured after 6 days by hematoxylin/eosin-staining based microscopic analysis; assay type: functional, organism-based
In short: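 4T1 cells (1 × 10^6 in HBSS) were implanted in the left rear thigh of female BALB/c mice. At 48 h after i.p. dosing at 31.25 nmol·kg−1 in ethanol/PEG400/H2O (2/3/5) with 0.1% DMSO, the tumour was irradiated with a 100-W halogen lamp (λ > 500 nm, 48 J·cm−2). Skin with tumour was taken 6 days later, fixed in 4% paraformaldehyde, paraffin-embedded, cut into 7-µm sections, H&E-stained and examined by light microscopy.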

[13] = test system: HeLa; experiment: Dark cytotoxicity against human HeLa cells at 0.5 uM assessed as cell survival preincubated for 24 hrs measured by WST-8 assay in absence of photoirradiation; assay type: cell-based
In short: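 HeLa cells were seeded at 5 × 10^3 per well in DMEM with 10% FCS and grown for 24 h at 37°C. They were then exposed for 24 h to 0.5 µM photosensitizer (1% DMSO final), washed, and not irradiated. Viability was read 24 h later by WST-8 absorbance at 450 nm and expressed as percent of untreated wells.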

[14] = Photocytotoxicity against rat RGK1 cells assessed as cell survival preincubated for 24 hrs followed by irradiation at 16 J/cm2 measured at 24 hrs by WST-8 assay; assay type: functional, cell-based; conditions: RGK1, light or radiation study
In short: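 Cells (5 × 10^3/well) in DMEM with 10% FCS, 24 h at 37°C, 5% CO2; photosensitizer 1–50000 nM (1% DMSO final) for 24 h, washed, fresh medium. Irradiated with 100-W halogen lamp through λ>500 nm or λ>600 nm cutoff filter to 16 J·cm−2; WST-8 absorbance at 450 nm 24 h later, survival normalized to no-drug wells.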

[15] = test system: Liver; experiment: Drug uptake in BALB/c mouse liver implanted with mouse 4T1 cells assessed per gram of tissue at 0.18 mg/kg, ip after 24 hrs by HPLC-based fluorescence analysis; assay type: ADME, organism-based; conditions: in vivo; in short: as §1
[16] = test system: Spleen; experiment: Drug uptake in BALB/c mouse spleen implanted with mouse 4T1 cells assessed per gram of tissue at 0.18 mg/kg, ip after 24 hrs by HPLC-based fluorescence analysis; assay type: ADME, organism-based; conditions: in vivo; in short: as §2
[17] = test system: Zone of skin; experiment: Drug uptake in BALB/c mouse skin implanted with mouse 4T1 cells assessed per gram of tissue at 0.18 mg/kg, ip after 6 hrs by HPLC-based fluorescence analysis; assay type: ADME, organism-based; conditions: in vivo; in short: as §2
[18] = Drug uptake in BALB/c mouse small intestine implanted with mouse 4T1 cells assessed per gram of tissue at 0.18 mg/kg, ip after 6 hrs by HPLC-based fluorescence analysis; assay type: ADME, organism-based; conditions: in vivo; in short: as §2
[19] = test system: Heart; experiment: Drug uptake in BALB/c mouse heart implanted with mouse 4T1 cells assessed per gram of tissue at 0.18 mg/kg, ip after 48 hrs by HPLC-based fluorescence analysis; assay type: ADME, organism-based; conditions: in vivo; in short: as §1
[20] = test system: Spleen; experiment: Drug uptake in BALB/c mouse spleen implanted with mouse 4T1 cells assessed per gram of tissue at 0.18 mg/kg, ip after 48 hrs by HPLC-based fluorescence analysis; assay type: ADME, organism-based; conditions: in vivo; in short: as §2

Drug uptake [1]: 29 ng/g
Activity [2]: 0.25
Ratio [4]: 1.2
Drug uptake [5]: 90 ng/g
Drug uptake [6]: 6 ng
Drug uptake [7]: 7 ng
Drug uptake [8]: 13 ng
Drug uptake [9]: 1.2 ng
Drug uptake [10]: 3 ng/g
Drug uptake [11]: 9.8 ng/g
Drug uptake [15]: 60 ng
Drug uptake [16]: 58 ng
Drug uptake [17]: 5 ng
Drug uptake [18]: 90 ng
Drug uptake [19]: 2.1 ng/g
Drug uptake [20]: 14 ng
SMILES: CN1CC2C3=N/C(=C(/c4c(F)c(F)c(S[C@@H]5O[C@H](CO)[C@@H](O)[C@H](O)[C@H]5O)c(F)c4F)C4=N/C(=C(/c5c(F)c(F)c(F)c(F)c5F)c5ccc([nH]5)/C(c5c(F)c(F)c(S[C@@H]6O[C@H](CO)[C@@H](O)[C@H](O)[C@H]6O)c(F)c5F)=C5/C=CC(=N5)C3c3c(F)c(F)c(F)c(F)c3F)C=C4)C2C1 (stereo not given in full)
Activity [3]: Active
Activity [12]: Active
Activity [13]: Non-toxic
EC50 [14]: 1 nM
